This is an account of results in ChEMBL document CHEMBL4706647, “Development and optimization of halogenated vinyl sulfones as Nrf2 activators for the treatment of Parkinson's disease” (Eur J Med Chem, 2021).

Calls of active or inactive are those of the source. No cut-off for these calls is given here.

A word on the EC50: it is the midpoint of the concentration-response curve.

Data set [1] deals with T1, Nuclear factor erythroid 2-related factor 2 (Mus musculus) (UniProt Q60795).
T1 sequence (whole entry): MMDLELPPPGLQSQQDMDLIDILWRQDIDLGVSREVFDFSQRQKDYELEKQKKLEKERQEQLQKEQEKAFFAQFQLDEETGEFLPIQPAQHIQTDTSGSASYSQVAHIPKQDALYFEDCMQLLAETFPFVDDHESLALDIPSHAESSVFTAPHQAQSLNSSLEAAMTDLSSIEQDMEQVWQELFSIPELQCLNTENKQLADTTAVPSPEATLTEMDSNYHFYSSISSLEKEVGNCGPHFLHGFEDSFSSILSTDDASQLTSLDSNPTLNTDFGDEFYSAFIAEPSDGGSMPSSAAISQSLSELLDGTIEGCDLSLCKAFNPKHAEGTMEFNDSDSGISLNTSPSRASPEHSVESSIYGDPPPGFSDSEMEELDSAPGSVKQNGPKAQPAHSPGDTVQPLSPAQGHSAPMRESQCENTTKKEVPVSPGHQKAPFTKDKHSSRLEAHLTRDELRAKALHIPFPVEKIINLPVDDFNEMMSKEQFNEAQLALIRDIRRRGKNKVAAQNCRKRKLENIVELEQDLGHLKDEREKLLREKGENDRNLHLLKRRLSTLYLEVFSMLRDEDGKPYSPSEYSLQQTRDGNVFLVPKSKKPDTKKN
Put plainly: Activation of Nrf2 in mouse BV-2 cells assessed as increase in GCLM expression at 10 uM after 6 hrs by Western blot analysis relative to control. The class given is cell-based. The settings on record: filed as activator. The essentials: (§1)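 BV-2 microglia grown in RPMI-1640 with 10% FBS, penicillin-streptomycin and 2 mM L-glutamine at 37 °C, 5% CO2. Cells exposed to a range of concentrations for 6 h, then HO-1, GCLC, GCLM and SOD1 protein measured by Western blot. Band intensity normalized to β-actin and given as fold of vehicle control. Mean ± SEM, n = 3, three separate experiments.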
Background: In western blotting, separated proteins are transferred to a membrane and probed.

In data set [2] the target is T1, Nuclear factor erythroid 2-related factor 2 (Mus musculus). Put plainly: Activation of Nrf2 in mouse BV-2 cells assessed as increase in nuclear Nrf2 levels after 6 hrs by Western blot analysis. The settings on record: filed as activator, dose 0.02-10 µM. It counts as cell-based.
For data set [3] the target is unchanged. Kind of data set: Activation of Nrf2 in mouse BV-2 cells assessed as increase in SOD1 expression after 6 hrs by Western blot analysis. The settings on record: filed as activator, dose 0.02-10 µM. It counts as cell-based. Summed up: as §1
The next data set addresses T2, CYP1A2 (Homo sapiens, UniProt P05177).
T2 sequence (P05177 whole entry): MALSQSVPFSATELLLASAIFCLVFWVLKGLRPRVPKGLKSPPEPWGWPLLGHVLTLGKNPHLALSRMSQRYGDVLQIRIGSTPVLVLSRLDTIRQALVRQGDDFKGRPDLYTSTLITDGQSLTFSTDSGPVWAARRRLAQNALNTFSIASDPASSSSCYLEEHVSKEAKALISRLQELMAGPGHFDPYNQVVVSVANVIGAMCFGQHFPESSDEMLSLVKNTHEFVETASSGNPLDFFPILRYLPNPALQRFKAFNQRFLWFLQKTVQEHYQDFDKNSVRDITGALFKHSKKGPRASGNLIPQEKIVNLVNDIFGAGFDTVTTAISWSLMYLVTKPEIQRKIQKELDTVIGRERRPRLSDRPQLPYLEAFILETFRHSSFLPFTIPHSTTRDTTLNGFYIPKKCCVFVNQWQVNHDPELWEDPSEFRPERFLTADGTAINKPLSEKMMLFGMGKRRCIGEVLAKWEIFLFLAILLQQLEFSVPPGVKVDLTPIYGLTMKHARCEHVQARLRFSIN
Kind of data set: Inhibition of CYP1A2 (unknown origin) assessed as residual activity. It counts as ADME.

Data set [4] concerns the target T1, Nuclear factor erythroid 2-related factor 2 (Mus musculus). Put plainly: Activation of Nrf2 in mouse BV-2 cells assessed as increase in nuclear Nrf2 levels at 10 uM after 6 hrs by Western blot analysis relative to control. The class given is cell-based. Particulars: filed as activator.
For another data set, the system named is BV-2. Kind of data set: Antiinflammatory activity in mouse BV-2 cells assessed as inhibition of LPS-induced nitric oxide production preincubated for 6 hrs followed by LPS stimulation and measured after 24 hrs by griess assay. The class given is functional, cell-based. The settings on record: dose 0.01-3 µM, time 30.0 hrs. Summed up: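 Nitrite in medium read by Griess reaction. BV-2 cells pretreated 6 h across a dose range, then given LPS for 24 h. Medium treated with 1% sulfanilamide in 5% phosphoric acid, then 0.1% N-1-naphthylethylenediamine, each 5 min at RT in the dark. A540 read and converted against a nitrite standard curve.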

The target of another data set is CYP2C9 (Homo sapiens, UniProt P11712). Put plainly: Inhibition of CYP2C9 (unknown origin) assessed as residual activity. The class given is ADME.
A further data set has as its system Mus musculus. Put plainly: Neuroprotective activity in MPTP-induced C57BL/6 mouse model of Parkinson's disease assessed as reduction in time to climb down at 30 mg/kg, po pretreated for 1 day followed by MPTP challenge and subsequent compound dosing for 2 days measured 6 days post MPTP challenge by vertical grid test. The class given is functional, organism-based. Particulars: time 7.0 day. The essentials:
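Male C57BL/6 mice, 10 weeks old, 23–26 g, n = 10 per group. Dosed 30 mg/kg p.o. for 3 consecutive days in 10% N-methyl-2-pyrrolidone/20% Tween-80 in water. On day 2, MPTP-HCl 20 mg/kg i.p. given four times at 2 h intervals. Coat-hanger (scored 1–5, test done twice) and vertical grid tests run 6 days after MPTP. Brains taken next day for anti-TH immunohistochemistry (1:1000, DAB).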

A further data set has as its target CYP2C19 (Homo sapiens, UniProt P33261). Kind of data set: Inhibition of CYP2C19 (unknown origin) assessed as residual activity. The class given is ADME.
Data set [5] has as its target T3, Nuclear factor erythroid 2-related factor 2 (Homo sapiens, UniProt Q16236).
T3 sequence (Q16236 whole entry): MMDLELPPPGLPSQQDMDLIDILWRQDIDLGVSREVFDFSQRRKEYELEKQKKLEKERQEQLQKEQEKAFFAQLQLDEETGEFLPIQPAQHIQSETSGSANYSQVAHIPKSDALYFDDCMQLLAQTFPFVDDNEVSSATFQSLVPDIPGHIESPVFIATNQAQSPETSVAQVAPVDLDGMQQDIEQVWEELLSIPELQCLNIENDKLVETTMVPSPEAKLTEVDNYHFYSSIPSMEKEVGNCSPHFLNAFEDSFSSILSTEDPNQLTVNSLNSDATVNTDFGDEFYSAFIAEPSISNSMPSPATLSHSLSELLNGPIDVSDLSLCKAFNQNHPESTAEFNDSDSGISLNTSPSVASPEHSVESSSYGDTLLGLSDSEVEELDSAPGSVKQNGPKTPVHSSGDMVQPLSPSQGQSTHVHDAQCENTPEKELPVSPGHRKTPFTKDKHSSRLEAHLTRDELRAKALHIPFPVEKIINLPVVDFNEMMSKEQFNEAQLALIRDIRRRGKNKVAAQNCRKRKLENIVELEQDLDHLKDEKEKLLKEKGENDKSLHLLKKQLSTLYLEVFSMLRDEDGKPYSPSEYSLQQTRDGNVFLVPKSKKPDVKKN
Kind of data set: Activation of Nrf2 (unknown origin) expressed in human U2OS cells co-expressing Keap1 assessed as increase in Nrf2 nuclear translocation incubated for 6 hrs under dark condition by pathhunter assay. The class given is cell-based.

Sequence of CYP2C9 (P11712 whole entry): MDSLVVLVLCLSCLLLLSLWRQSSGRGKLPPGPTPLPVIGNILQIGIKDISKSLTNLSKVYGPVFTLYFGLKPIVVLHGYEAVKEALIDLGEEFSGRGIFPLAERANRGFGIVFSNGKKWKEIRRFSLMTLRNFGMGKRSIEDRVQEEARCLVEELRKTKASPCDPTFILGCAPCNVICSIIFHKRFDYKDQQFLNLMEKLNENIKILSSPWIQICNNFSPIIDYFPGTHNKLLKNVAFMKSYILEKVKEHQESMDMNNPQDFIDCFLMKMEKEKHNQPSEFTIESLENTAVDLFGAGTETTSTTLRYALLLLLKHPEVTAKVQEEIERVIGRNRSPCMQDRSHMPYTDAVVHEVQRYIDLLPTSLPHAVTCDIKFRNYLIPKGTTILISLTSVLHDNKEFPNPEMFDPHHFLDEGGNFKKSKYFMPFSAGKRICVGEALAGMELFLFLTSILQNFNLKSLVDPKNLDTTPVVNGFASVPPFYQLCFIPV
Sequence of CYP2C19 (P33261 whole entry): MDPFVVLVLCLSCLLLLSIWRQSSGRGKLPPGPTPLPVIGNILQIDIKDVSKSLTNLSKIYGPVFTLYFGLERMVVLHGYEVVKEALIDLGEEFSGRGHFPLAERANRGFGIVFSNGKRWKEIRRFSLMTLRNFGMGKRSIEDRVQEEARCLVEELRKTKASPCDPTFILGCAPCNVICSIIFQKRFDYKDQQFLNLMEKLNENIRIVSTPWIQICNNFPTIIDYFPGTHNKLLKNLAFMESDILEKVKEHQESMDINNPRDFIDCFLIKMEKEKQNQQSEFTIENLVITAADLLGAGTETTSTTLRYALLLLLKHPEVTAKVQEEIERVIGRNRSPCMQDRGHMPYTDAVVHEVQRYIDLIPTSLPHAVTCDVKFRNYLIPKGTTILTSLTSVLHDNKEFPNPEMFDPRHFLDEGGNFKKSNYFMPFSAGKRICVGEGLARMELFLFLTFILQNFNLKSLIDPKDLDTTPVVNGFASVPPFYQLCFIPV

On to `O=S(=O)(/C=C/c1ncccc1Cl)c1ccccc1Cl`, for which the figures for the fold change (FC) in data set [1] and in data set [4] were 26.1 and 22.6, respectively. Also, the Activity result in [2] and in data set [3] was “Dose-dependent effect” throughout. For the same compound, the activity was 88.4% on CYP1A2, 69.1% at CYP2C9 and 27.8% on CYP2C19. The inhibition result in the data set on BV-2 is “Dose-dependent effect”. Moreover, the Activity entry in the data set with Mus musculus was “Active”. Also, in [5], the 50% effective concentration (EC50) turned out to be 26 nM.
